In paper PMC4230422 (Journal of Experimental & Clinical Cancer Research : CR, 2014):

Experiments:
VM-CUB1 [1] = test: CellTiter-Glo ATP cell viability assay, VM-CUB1; type: cell-based, human; settings: VM-CUB1, 72 h of HDAC8 inhibitor treatment
Procedure, shortened: (§1)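 UCCs kept in DMEM GlutaMAX-I plus 10% FCS at 37°C, 5% CO2. Cells seeded in 96-well plates and grown 24 h, then given one treatment at the indicated inhibitor concentrations (10 mM DMSO stock) or DMSO for 72 h. Viable cells read as total cellular ATP by CellTiter-Glo luminescence. IC50 and dose-response curves fitted by non-linear regression.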

SW-1710 [2] = test: CellTiter-Glo ATP cell viability assay, SW-1710; type: cell-based, human; settings: SW-1710, 72 h of HDAC8 inhibitor treatment
Procedure, shortened: as §1

RT-112 [3] = test: CellTiter-Glo ATP cell viability assay, RT-112; type: cell-based, human; settings: RT-112, 72 h of HDAC8 inhibitor treatment
Procedure, shortened: as §1

639-V [4] = test: CellTiter-Glo ATP cell viability assay, 639-V; type: cell-based, human; settings: 72 h of HDAC8 inhibitor treatment
Procedure, shortened: as §1

UM-UC-3 [5] = test: CellTiter-Glo ATP cell viability assay, UM-UC-3; type: cell-based, human; settings: UM-UC-3, 72 h of HDAC8 inhibitor treatment
Procedure, shortened: as §1

[6] = test system: Normal Uroepithelial Control; test: CellTiter-Glo ATP cell viability assay, normal uroepithelial control; type: cell-based, human; settings: 72 h of HDAC8 inhibitor treatment
Procedure, shortened: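 Normal urothelial cells isolated from ureters after nephrectomy, grown in keratinocyte serum-free medium with 0.25 ng/ml EGF and 12.5 μg/ml bovine pituitary extract. Seeded in 96-well plates for 24 h, then treated once with the indicated inhibitor concentrations (10 mM DMSO stock) or DMSO for 72 h. Read by CellTiter-Glo total-ATP luminescence. IC50 from non-linear regression.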

VM-CUB1 [7] = test: Colony forming assay, VM-CUB1; type: cell-based, human; settings: VM-CUB1, 72 h treatment at IC50 concentrations
Procedure, shortened: (§2)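 After a single 72 h inhibitor or DMSO treatment, cells were replated at 500 to 1,000 cells per well in 6-well plates and grown 10 days. Then PBS-washed, fixed briefly in 50% methanol and 10 min in 100% methanol, and Giemsa-stained. Colony number and size measured by image analysis against the DMSO control.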

[8] = test system: urothelial cancer cell lines (UCCs); test: CellTiter-Glo ATP cell viability assay, urothelial cancer cell line panel; type: cell-based, human; settings: 72 h inhibitor treatment
Procedure, shortened: as §1

SW-1710 [9] = test: Colony forming assay, SW-1710; type: cell-based, human; settings: SW-1710, 72 h treatment at IC50 concentrations
Procedure, shortened: as §2

RT-112 [10] = test: Colony forming assay, RT-112; type: cell-based, human; settings: RT-112, 72 h treatment at IC50 concentrations
Procedure, shortened: as §2

639-V [11] = test: Colony forming assay, 639-V; type: cell-based, human; settings: 72 h treatment at IC50 concentrations
Procedure, shortened: as §2

UM-UC-3 [12] = test: Colony forming assay, UM-UC-3; type: cell-based, human; settings: UM-UC-3, 72 h treatment at IC50 concentrations
Procedure, shortened: as §2

VM-CUB1 [13] = test: Wound healing migration assay, VM-CUB1; type: cell-based, human; settings: VM-CUB1, IC50 concentrations, especially after 6 - 12 h
UM-UC-3 [14] = test: Wound healing migration assay, UM-UC-3; type: cell-based, human; settings: UM-UC-3, IC50 concentrations, especially after 6 - 12 h
[15] = test system: thymidylate synthase (TS); test: Western blot of thymidylate synthase in UCCs; type: cell-based, human; settings: inhibitor IC50, 72 h
p21 = test: Western blot of p21 in UCCs; type: cell-based, human
acetylated α-tubulin = test: Western blot of acetylated α-tubulin in UCCs; type: cell-based, human; settings: all cell lines, inhibitor IC50, 72 h
[16] = test system: urothelial cancer cell lines (UCCs); test: Cell cycle analysis by flow cytometry; type: cell-based, human; settings: for G1-fraction / G2/M-arrest: VM-CUB1, SW-1710, 639-V and UM-UC-3 cells, inhibitor IC50, 72 h; for sub-G1 fraction: VM-CUB1 and SW-1710, inhibitor IC50, 72 h
Procedure, shortened: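 UCCs grown in DMEM GlutaMAX-I with 10% FCS at 37°C and 5% CO2. One inhibitor dose was given 24 h after seeding (10 mM DMSO stock), with DMSO as solvent control and the pan-HDAC inhibitor SAHA (2.5 μM). After 72 h, attached and floating cells were stained in PI buffer (50 μg/ml PI, 0.1% sodium citrate, 0.1% Triton X-100) and run on flow cytometry. Sub-G1 counted as apoptotic.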

[17] = test system: acetylated histone H3 and H4; test: Western blot of histone H3 and H4 acetylation; type: cell-based, human; settings: for H4 acetylation: 639-V, inhibitor IC50, 72 h
Procedure, shortened: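 Histone acetylation checked after 72 h inhibitor or DMSO treatment. 1 μg of each sample run on 15% SDS-PAGE and transferred to PVDF. Probed for acetylated H3 (1:2,000), total H3 (1:1,000), acetylated H4 (1:1,000) and total H4 (1:500). Blocking in 5% milk/TBST, primary 1 h at room temperature or overnight at 4°C, HRP-conjugated secondaries.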

HDAC1, HDAC2 and HDAC3 = test: Expression of other class I HDACs; type: cell-based, human; settings: SW-1710 and VM-CUB1 cells, inhibitor IC50, 72 h, western blot
HDAC6 = settings: in vitro; cited from earlier work
PARP = test: Western blot of PARP cleavage in UCCs; type: cell-based, human; settings: SW-1710, inhibitor IC50, 72 h
[18] = VM-CUB1, SW-1710 and UM-UC-3 cells
[19] = SW-1710 and 639-V, inhibitor IC50, 72 h

Question: Which results are given for `O=C(NO)c1cccc2ccccc12` [Compound 2, 1-napthohydroxamic acid, reference compound]?
Answer: IC50 (VM-CUB1 [1]): ≥ 50 µM; IC50 (SW-1710 [2]): ≥ 50 µM; IC50 (RT-112 [3]): ≥ 50 µM; IC50 (RT-112 [3]; listed as c2): > 50 µM; IC50 (639-V [4]): ≥ 50 µM; IC50 (UM-UC-3 [5]): ≥ 50 µM; IC50 [6]: ≥ 50 µM; clonogenic growth (VM-CUB1 [7]): inhibited clonogenicity

Question: With `O=C(/C=C/Cc1cccc2ccccc12)NO` [Compound 5, δ-naphtyl-trans 2-butenoil hydroxamic acid] as the compound, how does the IC50 (VM-CUB1 [1]) read?
Answer: 18.7 µM

Question: What about the IC50 (SW-1710 [2]) of the same compound?
Answer: 20.8 µM

Question: What about the IC50 (RT-112 [3]) of the same compound?
Answer: 9.7 µM

Question: What about the IC50 (RT-112 [3]; listed as c5) of the same compound?
Answer: ~9.7 µM

Question: What about the IC50 (639-V [4]) of the same compound?
Answer: 12.6 µM

Question: And the IC50 (UM-UC-3 [5])?
Answer: 18.9 µM

Question: What about the IC50 [6] of the same compound?
Answer: 24.2 µM

Question: What about the “viability of all UCCs” value [8] of the same compound?
Answer: significantly reduced

Question: What about the clonogenic growth (VM-CUB1 [7]) of the same compound?
Answer: completely abolished

Question: What about the clonogenic growth (SW-1710 [9]) of the same compound?
Answer: no effect

Question: What about the clonogenic growth (RT-112 [10]) of the same compound?
Answer: moderate reduction of colony numbers

Question: And the clonogenic growth (639-V [11])?
Answer: moderate reduction of colony numbers

Question: What about the clonogenic growth (UM-UC-3 [12]) of the same compound?
Answer: moderate reduction of colony numbers

Question: What about the “wound healing (relative scratch size) vs DMSO control” value (VM-CUB1 [13]) of the same compound?
Answer: clear difference

Question: And the “wound healing (relative scratch size) vs DMSO control” value (UM-UC-3 [14])?
Answer: clear difference

Question: What about the “expression of thymidylate synthase (TS)” value ([15]; 639-V and RT-112 cells) of the same compound?
Answer: No effects

Question: What about the “expression of thymidylate synthase (TS)” value [15, 18] of the same compound?
Answer: weakly reduced

Question: And the p21 expression (p21; [19])?
Answer: decreased

Question: And the “acetylated α-tubulin” value (acetylated α-tubulin; listed as c5)?
Answer: strong increase

Question: What about the G1-fraction [16] of the same compound?
Answer: significant decrease

Question: And the G2/M-arrest [16]?
Answer: indications of a G2/M-arrest

Question: What about the sub-G1 fraction [16] of the same compound?
Answer: significant increase

Question: What about the H4 acetylation [17] of the same compound?
Answer: slight increase

Question: And the “protein expression of HDAC1 and HDAC2/3” value (HDAC1, HDAC2 and HDAC3)?
Answer: slightly reduced

Question: And the “inhibition of HDAC6” value (HDAC6)?
Answer: do not inhibit HDAC6 efficiently

Question: Which results are given for `O=C(NO)c1ccc(-c2cccc3ccccc23)cc1` [Compound 6, 4-naphtyl-benzoil hydroxamic acid]?
Answer: IC50 (VM-CUB1 [1]): 16 µM; IC50 (SW-1710 [2]): 18.8 µM; IC50 (RT-112 [3]): 9.1 µM; IC50 (RT-112 [3]; listed as c6): ~9.1 µM; IC50 (639-V [4]): 18.6 µM; IC50 (UM-UC-3 [5]): 18.2 µM; IC50 [6]: 10.2 µM; viability of all UCCs [8]: significantly reduced; clonogenic growth (VM-CUB1 [7]): most efficient; clonogenic growth (SW-1710 [9]): active; clonogenic growth (RT-112 [10]): active; clonogenic growth (639-V [11]): most efficient; clonogenic growth (UM-UC-3 [12]): most efficient; wound healing (relative scratch size) vs DMSO control (VM-CUB1 [13]): clear difference; wound healing (relative scratch size) vs DMSO control (UM-UC-3 [14]): clear difference; expression of thymidylate synthase (TS) ([15]; 639-V and RT-112 cells): No effects; expression of thymidylate synthase (TS) [15, 18]: weakly reduced; cleavage of PARP (PARP): Increased cleavage of PARP; p21 expression (p21; [19]): decreased; p21 expression (p21; UM-UC-3, inhibitor IC50, 72 h): decreased; acetylated α-tubulin (acetylated α-tubulin; listed as c6): strong increase; G1-fraction [16]: significant decrease; G2/M-arrest [16]: indications of a G2/M-arrest; sub-G1 fraction [16]: significant increase; H4 acetylation [17]: slight increase; protein expression of HDAC1 and HDAC2/3 (HDAC1, HDAC2 and HDAC3): slightly reduced; inhibition of HDAC6 (HDAC6): do not inhibit HDAC6 efficiently

Question: Which “histone H3 or H4 acetylation” value ([17]; SAHA control) does the source give for `O=C(CCCCCCC(=O)Nc1ccccc1)NO` [SAHA, suberoylanilide hydroxamic acid, reference compound] here?
Answer: led to a change
